According to paper PMC12282411 (Virologica Sinica, 2025):
Residue numbers refer to the chain shown, from its start. Where a name gives a salt, the structure may show the parent alone.

Columns and labels:
DENV 2 [1] = assay: microbe, parasite or virus in culture; format: cell-based; details: for EC50: Dengue virus, BHK-21, 48 h, read-out: EC50 (BHK-21 μM); for SI (CC50/EC50): selective index, BHK-21 CC50 / BHK-21 EC50
DENV 2 [2] = assay: Antiviral assay on Huh 7 cells; format: cell-based; details: Dengue virus, Huh-7, 48 h, read-out: EC50 (Huh 7 μM)
Outline: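 Huh 7 cells were seeded at 4×10^4/well and grown overnight at 37 °C, 5% CO₂. Test compound was serially diluted threefold from 50 µM in DMEM with 2% FBS and added to cells for 1 h. DENV 2 was added at MOI 1 for 1 h, then the inoculum was removed, cells washed with PBS, and compound re-added. After two days, supernatant viral RNA was quantified by one-step SYBR RT-qPCR against an NS5A standard curve.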

NS2B-NS3pro = target: T1, NS2B-NS3pro (Dengue virus type 2, UniProt P29990, M1488V); format: binding, DENV 2; details: SPR
T1 sequence (P29990 with tags, fused parts or gaps T1441G/I1442G/L1443G/I1444G/R1445S/T1446G/DEL1448-1473/Q1474G/R1475G/M1488V): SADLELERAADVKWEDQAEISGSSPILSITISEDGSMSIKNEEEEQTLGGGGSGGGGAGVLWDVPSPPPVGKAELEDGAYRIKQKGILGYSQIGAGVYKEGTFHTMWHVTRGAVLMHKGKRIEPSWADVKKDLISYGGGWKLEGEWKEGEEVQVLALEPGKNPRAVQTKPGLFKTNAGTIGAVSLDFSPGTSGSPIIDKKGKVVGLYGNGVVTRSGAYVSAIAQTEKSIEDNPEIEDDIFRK

DENV 2 [3] = assay: DENV 2 challenge of AG129 mice; format: in vivo; details: for viral copy numbers in the spleen and liver: i.g., two days post infection, Fig. 2F
Pharmacokinetics in rats = format: in vivo, Sprague-Dawley rats; details: SD rats, i.v. as a reference
Outline: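 Male Sprague-Dawley rats (180–220 g), three per group, were fasted overnight. Test compound was dosed i.g. at 20 mg/kg as a suspension in 0.4% sodium carboxymethylcellulose, or i.p. dissolved by sonication in 10% DMSO/40% PEG 300/5% Tween 80/45% saline. Jugular plasma was sampled repeatedly up to 36 h. Samples were mixed with diclofenac sodium, precipitated with acetonitrile, and analysed by LC-MS/MS. Parameters were derived by non-compartmental analysis.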

DENV 2 [4] = assay: Time-of-addition assay; format: cell-based; details: BHK-21 cells
Outline: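 The assay used BHK-21 cells seeded overnight. In the treatment-mode arms, cells were infected at MOI 0.1 for 0–1 h, with compound applied as virus pretreatment for 1 h, cell pretreatment (–1–0 h), post-infection (1–46 h) or full-time (–1–46 h). In the addition-time arms, infection was at MOI 1 for 1 h, with compound added at 0–36 h. Readout at 48 h was supernatant RT-qPCR and IFA, with DMSO and ribavirin as controls.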

ZIKV NS2B-NS3pro = target: T2, ZIKV NS2B-NS3pro (Zika virus, UniProt Q32ZE1); assay: FRET assay on ZIKV NS2B-NS3pro; format: biochemical
T2 sequence (Q32ZE1 with tags, fused parts or gaps DEL1464-1489/Y1490G/V1491G/Y1492G/V1493G/K1494S/T1495G/K1497G/R1498G): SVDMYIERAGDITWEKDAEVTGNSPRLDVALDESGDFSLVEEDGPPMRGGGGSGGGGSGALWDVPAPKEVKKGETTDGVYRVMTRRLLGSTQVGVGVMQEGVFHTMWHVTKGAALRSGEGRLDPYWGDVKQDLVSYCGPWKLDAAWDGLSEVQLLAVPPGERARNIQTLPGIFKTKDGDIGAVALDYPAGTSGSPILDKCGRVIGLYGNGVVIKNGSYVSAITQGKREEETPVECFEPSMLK

DENV 2 NS2B-NS3pro = target: T3, DENV 2 NS2B-NS3pro (Dengue virus type 2, UniProt P29990); assay: Enzyme kinetic analysis; format: biochemical
T3 sequence (P29990 with tags, fused parts or gaps T1441G/I1442G/L1443G/I1444G/R1445S/T1446G/DEL1448-1473/Q1474G/R1475G): T1 sequence (P29990 with tags, fused parts or gaps T1441G/I1442G/L1443G/I1444G/R1445S/T1446G/DEL1448-1473/Q1474G/R1475G/M1488V) with V70M

Water solubility = format: physicochemical

Row | SMILES | EC50 (DENV 2 [1]) [nM] | SI (CC50/EC50) (DENV 2 [1]) | EC50 (DENV 2 [2]) [nM] | viral copy numbers in the spleen and liver (DENV 2 [3]) | also measured
1 | CCOC(=O)c1ccc(C#Cc2ccc3c(c2)C(C)(C)CCS3)nc1 [AGN190168] | 10900 | 24.15 | 107 |  | 
2 | NC(=NCc1ccccc1)NC(=O)c1nc(Cl)c(N)nc1N [Benzamil hydrochloride] | 368 | 120.85 | 2620 |  | SI (CC50/EC50) (DENV 2 [1]; listed as benzamil hydrochloride): greater than 100; binding affinity on NS2B-NS3pro (NS2B-NS3pro): almost no binding affinity
3 | CC1=NN(c2ccc(C)c(C)c2)C(=O)/C1=N\Nc1cccc(-c2cccc(C(=O)O)c2)c1O [Eltrombopag] | 316 |  | 1460 | significantly reduced | viral copy numbers in the liver, spleen, and kidney (DENV 2 [3]; 10 or 20 mg/kg, i.g. or i.p., two days post challenge, Fig. 3C): reduced the viral copy numbers in the liver, spleen, and kidney in a dose-dependent manner; decrease of viral loads in spleen (DENV 2 [3]; DENV 2 at 10^7 TCID50): more than 1 log; expression of TNF-α and IL-6 in the blood (DENV 2 [3]; RT-qPCR, Fig. 3D): inhibited the expression of TNF-α and IL-6; inhibitory effect on viral copies by delivery route (DENV 2 [3]; i.p. compared with i.g., Fig. 3C): stronger inhibitory effect when delivered via i.p.; pharmacokinetics i.p. compared with i.g. (Pharmacokinetics in rats): better absorption, distribution, and clearance; inhibition on addition at 36 h or later (DENV 2 [4]; MOI = 1, RT-qPCR at 48 h): reduced inhibition; time of addition following DENV 2 infection with effective inhibition (DENV 2 [4]; MOI = 1, RT-qPCR at 48 h): ≤ 24 h; inhibition when added at the post-infection stage versus full-time treatment (DENV 2 [4]; RT-qPCR at 48 h): comparable inhibition; effect on the viruses and cells themselves (pretreatment modes) (DENV 2 [4]; pretreatment of virus or of cell): negligible effect; IC50 (ZIKV NS2B-NS3pro): 29800 nM; reversibility of binding to DENV2 NS2B-NS3pro (DENV 2 NS2B-NS3pro; varying NS2B-NS3pro, fixed substrate 20 μM, eltrombopag 0, 10 and 20 μM): reversibly binds; mode of inhibition with respect to substrate (DENV 2 NS2B-NS3pro; varying substrate, NS2B-NS3pro 300 nM, Vmax changes, Km unchanged): substrate-non-competitive manner; water solubility (Water solubility): poorly water-soluble
4 | Cc1cc(-c2ccc(/N=N/c3ccc4c(S(=O)(=O)O)cc(S(=O)(=O)O)c(N)c4c3O)c(C)c2)ccc1/N=N/c1ccc2c(S(=O)(=O)O)cc(S(=O)(=O)O)c(N)c2c1O [Evans Blue] | 4850 | 49.98 | 337 |  | 
5 | COC(=O)N[C@H](C(=O)N1CC2(CC2)C[C@H]1c1nc(-c2ccc3c(c2)C(F)(F)c2cc(-c4ccc5[nH]c([C@@H]6[C@H]7CC[C@H](C7)N6C(=O)[C@@H](NC(=O)OC)C(C)C)nc5c4)ccc2-3)c[nH]1)C(C)C [GS-5885] | 3320 |  | 529 | no effect | 
6 | COC(=O)N[C@H](C(=O)N1CCC[C@H]1c1nc(-c2ccc3c(c2)O[C@@H](c2ccccc2)n2c-3cc3cc(-c4c[nH]c([C@@H]5CCCN5C(=O)[C@@H](NC(=O)OC)C(C)C)n4)ccc32)c[nH]1)C(C)C [MK-8742] | 45.9 |  | 161 | no effect | 
7 | C#CCC(Cc1cnc2nc(N)nc(N)c2n1)c1ccc(C(=O)N[C@@H](CCC(=O)O)C(=O)O)cc1 (stereo partly drawn) [Pralatrexate] | < 7.6 | >13684.21 | < 70 |  | SI (CC50/EC50) (DENV 2 [1]; listed as pralatrexate): greater than 100; binding affinity on NS2B-NS3pro (NS2B-NS3pro): almost no binding affinity
8 | NC(=O)c1ncn([C@@H]2O[C@H](CO)[C@@H](O)[C@H]2O)n1 [Ribavirin] |  |  |  |  | time of addition following DENV 2 infection with effective inhibition (DENV 2 [4]; MOI = 1, RT-qPCR at 48 h): ≤ 12 h
